The results in this text go back to ChEMBL document CHEMBL1141532, “Design and synthesis of tetrazole-based growth hormone secretagogue: the SAR studies of the O-benzyl serine side chain” (Bioorg Med Chem Lett, 2008).

Assay [1] concerns the target Growth hormone secretagogue receptor type 1 (Homo sapiens, UniProt Q92847). The experiment in a line: […] human growth hormone secretagogue receptor assessed as measuring intracellular calcium level by FLIPR assay. Format: functional, cell-based. For orientation: Calcium flux is commonly read through the fluorescence of an indicator in the cells.
The test system of another assay is Rattus norvegicus. The experiment in a line: Increase of growth hormone release in rat plasma at 1.74 umol/kg, iv after 15 mins by radioimmunoassay relative to control. The class given is functional. Put shortly:
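Acute model in anesthetized rats. Dosed intravenously at 1.74 μmol/kg. Blood was drawn 15 min later and plasma was isolated. Rat GH was measured by radioimmunoassay. Results are given as percent increase in GH release over vehicle-treated control animals.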

Sequence of Growth hormone secretagogue receptor type 1 (Q92847 whole entry): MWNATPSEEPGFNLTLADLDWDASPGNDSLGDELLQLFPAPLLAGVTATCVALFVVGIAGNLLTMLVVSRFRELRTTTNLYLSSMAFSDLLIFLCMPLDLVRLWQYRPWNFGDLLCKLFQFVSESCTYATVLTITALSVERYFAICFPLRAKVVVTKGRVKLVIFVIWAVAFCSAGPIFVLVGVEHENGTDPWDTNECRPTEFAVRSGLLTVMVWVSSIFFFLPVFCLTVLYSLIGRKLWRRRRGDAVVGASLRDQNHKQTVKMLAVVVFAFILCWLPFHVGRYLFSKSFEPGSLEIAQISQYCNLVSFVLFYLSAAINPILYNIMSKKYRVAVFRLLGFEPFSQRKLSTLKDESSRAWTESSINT

As to `CC(C)(N)C(=O)N[C@H](COCc1cccc(C(F)(F)F)c1)c1nnnn1CCOC(=O)NCCCCO`, in assay [1], the EC50 is 1.79 nM.

As to `CC(C)(N)C(=O)N[C@H](COCc1cc(C(F)(F)F)cc(C(F)(F)F)c1)c1nnnn1CCOC(=O)NCCCCO`, the EC50 in assay [1] was 34 nM.

For `CC(C)(N)C(=O)N[C@H](COCc1cccc(OC(F)(F)F)c1)c1nnnn1CCOC(=O)NCCCCO`, the EC50 in assay [1] is 3.1 nM.

Take `CC(C)(N)C(=O)N[C@H](COCc1ccc(OC(F)(F)F)cc1)c1nnnn1CCOC(=O)NCCCCO`: the EC50 in assay [1] was 33.2 nM.

In the case of `CC(C)(N)C(=O)N[C@H](COCc1ccccc1C#N)c1nnnn1CCOC(=O)NCCCCO`, the 50% effective concentration (EC50) in assay [1] is 1.26 nM. This molecule returned an Activity in the assay on Rattus norvegicus of 920%.

With `COc1ccccc1COC[C@@H](NC(=O)C(C)(C)N)c1nnnn1CCOC(=O)NCCCCO`, in assay [1], the EC50 stood at 1.11 nM.

Turning to `CC(C)(N)C(=O)N[C@H](COCC1CCCCC1)c1nnnn1CCOC(=O)NCCCCO`, the EC50 in assay [1] worked out at 1.66 nM. The same molecule gave an Activity in the assay on Rattus norvegicus of 1654%.

On to `CC(C)(N)C(=O)N[C@H](COCc1ccc(F)cc1F)c1nnnn1CCOC(=O)NCCCCO`, for which, in assay [1], the EC50 was 0.42 nM. The Activity in the assay with Rattus norvegicus worked out at 1081%.

Take `CC(C)(N)C(=O)N[C@H](COCc1cccc(Cl)c1)c1nnnn1CCOC(=O)NCCCCO`: the EC50 in assay [1] is 1.6 nM.

As to `CC(C)(N)C(=O)N[C@H](COCc1cc(Cl)cc(Cl)c1)c1nnnn1CCOC(=O)NCCCCO`, in assay [1], the EC50 is 6.75 nM.

Regarding `CC(C)(N)C(=O)N[C@H](COCc1ccccc1C(F)(F)F)c1nnnn1CCOC(=O)NCCCCO`, in assay [1], the 50% effective concentration (EC50) stood at 0.72 nM.

`CC(C)(N)C(=O)N[C@H](COCc1ccccc1)c1nnnn1CCOC(=O)NCCCCO` yielded an Activity with Rattus norvegicus of 750%.

Turning to `CC(C)(N)C(=O)N[C@H](COCc1cccc(Cl)c1Cl)c1nnnn1CCOC(=O)NCCCCO`, the EC50 in assay [1] worked out at 0.61 nM.

On to `Cc1ccccc1COC[C@@H](NC(=O)C(C)(C)N)c1nnnn1CCOC(=O)NCCCCO`, for which the EC50 in assay [1] is 0.51 nM. The Activity in the assay with Rattus norvegicus is reported as 1441%.

In the case of `CC(C)(N)C(=O)N[C@H](COCc1ccccc1-c1cccnc1)c1nnnn1CCOC(=O)NCCCCO`, the EC50 in assay [1] was 1.18 nM.

Take `Cc1noc(C)c1-c1ccccc1COC[C@@H](NC(=O)C(C)(C)N)c1nnnn1CCOC(=O)NCCCCO`: in assay [1], the EC50 worked out at 1.04 nM. Moreover, the Activity in the assay on Rattus norvegicus came out at 5237%.

Consider `CC(C)(N)C(=O)N[C@H](COCc1ccccc1Cl)c1nnnn1CCOC(=O)NCCCCO`, for which the EC50 in assay [1] was determined as 0.45 nM.

As to `CC(C)(N)C(=O)N[C@H](COCc1ccccc1-c1ccccc1)c1nnnn1CCOC(=O)NCCCCO`, the EC50 in assay [1] is 0.34 nM. In the assay with Rattus norvegicus, this molecule registered an Activity of 836%.

In general, EC50 refers to the midpoint of the concentration-response curve.
